Laboratory results reported in ChEMBL document CHEMBL2413042, “Design, synthesis and evaluation of dialkyl 4-(benzo[d][1,3]dioxol-6-yl)-1,4-dihydro-2,6-dimethyl-1-substituted pyridine-3,5-dicarboxylates as potential anticonvulsants and their molecular properties prediction” (Eur J Med Chem, 2013).
≈ marks a conversion by molar mass, not a printed value. Calls of active or inactive are those of the source. The calls are words filed in the database; no cut-off is given here.

Assays:
[1] = test system: Rattus norvegicus; experiment: Anticonvulsant activity in Wistar albino rat assessed as protection against maximum electric shock-induced hind limb tonic extension at 50 mg/kg, po administered 1 hr followed by maximum electric shock induction relative to control; format: functional, Hindlimb
Method in brief: (§1)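 Male Wistar albino rats, six per group, were given test compound orally as a suspension in 0.5% sodium carboxymethylcellulose. Controls received vehicle; phenytoin 30 mg/kg was given orally. One hour after dosing, 150 mA was applied for 0.2 sec through corneal electrodes. Duration of hind limb tonic extension was recorded. Values are mean±SEM; ANOVA with Dunnett's test vs control.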

[2] = test system: Mus musculus; experiment: Antinociceptive activity in Swiss albino mouse assessed as reduction of capsaicin-induced flinching at 10 mg/kg, po administered 1 hr followed by capsaicin challenge; format: functional; set-up: scale not given: the % may be the effect or the level left
Method in brief: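 Male Swiss mice (18-22 g), six per group, were dosed by oral gavage with compound in 0.5% sodium carboxymethylcellulose. One hour later, capsaicin (1 nmol/paw, 20 μl) was injected intraplantar into the right hind paw. Flinches of the injected paw were counted for 5 min. Values are mean±SEM; ANOVA with Dunnett's test vs vehicle control.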

[3] = test system: Rattus norvegicus; experiment: Anticonvulsant activity in Wistar albino rat assessed as time of onset of subcutaneous pentylenetetrazole-induced clonic convulsion at 50 mg/kg, po administered 1 hr prior to pentylenetetrazole challenge measured for 300 secs (reference value: 83 +/- 4 secs); format: functional
[4] = test system: Rattus norvegicus; experiment: Anticonvulsant activity in Wistar albino rat assessed as protection against subcutaneous pentylenetetrazole-induced mortality at 50 mg/kg, po administered 1 hr prior to pentylenetetrazole challenge measured for 300 secs relative to control; format: functional
Method in brief: (§2)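 Male Wistar albino rats, six per group. Test agents were given orally as suspensions in 0.5% sodium carboxymethylcellulose; the reference was given i.p.; the vehicle group served as control. Pentylenetetrazole 80 mg/kg was given s.c. 1 h later. Onset of clonic convulsions and protection against mortality were recorded, with a 300 sec maximum latency. Mean±SEM; one-way ANOVA with Dunnett's test.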

[5] = test system: Radical scavenging activity; experiment: Antioxidant activity assessed as DPPH free radical scavenging activity under dark condition after 30 mins; format: functional
Method in brief: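 Test compound in ethanol (10, 50, 100, 250, 500 μg/ml solutions) was added to 0.004% DPPH in methanol. The mixture was kept in the dark for 30 min and absorbance was read at 517 nm. Percent radical inhibition was calculated, with ascorbic acid as reference, and IC50 was derived.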

[6] = test system: Rattus norvegicus; experiment: Anticonvulsant activity in Wistar albino rat assessed as protection against maximum electric shock-induced hind limb tonic extension administered 1 hr followed by maximum electric shock induction; format: functional, organism-based; conditions: Hindlimb; method in brief: as §1
[7] = test system: Rattus norvegicus; experiment: Anticonvulsant activity in Wistar albino rat assessed as protection against maximum electric shock-induced hind limb tonic extension at 30 mg/kg administered 1 hr followed by maximum electric shock induction relative to control; format: functional, Hindlimb
Method in brief: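 Male Wistar albino rats, six per group, dosed orally as a suspension in 0.5% sodium carboxymethylcellulose, with a vehicle control group. One hour later, 150 mA for 0.2 sec was applied through corneal electrodes. Duration of hind limb tonic extension was recorded, and abolition or reduction of extension was scored against control. Mean±SEM; one-way ANOVA with Dunnett's test.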

[8] = test system: Rattus norvegicus; experiment: Anticonvulsant activity in Wistar albino rat assessed as time of onset of subcutaneous pentylenetetrazole-induced clonic convulsion at 30 mg/kg administered 1 hr prior to pentylenetetrazole challenge measured for 300 secs (reference value: 83 +/- 4 secs); format: functional
[9] = test system: Rattus norvegicus; experiment: Anticonvulsant activity in Wistar albino rat assessed as protection against subcutaneous pentylenetetrazole-induced mortality at 30 mg/kg administered 1 hr prior to pentylenetetrazole challenge measured for 300 secs relative to control; format: functional
[10] = test system: Rattus norvegicus; experiment: Anticonvulsant activity in po dosed Wistar albino rat assessed as protection against maximum electric shock-induced hind limb tonic extension administered 1 hr followed by maximum electric shock induction; format: functional, organism-based; conditions: Hindlimb; method in brief: as §1
[11] = test system: Rattus norvegicus; experiment: Anticonvulsant activity in po dosed Wistar albino rat assessed as protection against subcutaneous pentylenetetrazole-induced mortality administered 1 hr prior to pentylenetetrazole challenge measured for 300 secs; format: functional, organism-based
[12] = test system: Rattus norvegicus; experiment: Anticonvulsant activity in po dosed Wistar albino rat assessed as inhibition of subcutaneous pentylenetetrazole-induced seizure administered 1 hr prior to pentylenetetrazole challenge measured for 300 secs; format: functional, organism-based
[13] = test system: Rattus norvegicus; experiment: Anticonvulsant activity in Wistar albino rat assessed as time of onset of subcutaneous pentylenetetrazole-induced clonic convulsion at 100 mg/kg, po administered 1 hr prior to pentylenetetrazole challenge measured for 300 secs (reference value: 83 +/- 3.8 secs); format: functional
[14] = test system: Rattus norvegicus; experiment: Anticonvulsant activity in Wistar albino rat assessed as time of onset of subcutaneous pentylenetetrazole-induced clonic convulsion at 25 mg/kg, po administered 1 hr prior to pentylenetetrazole challenge measured for 300 secs (reference value: 83 +/- 3.8 secs); format: functional
[15] = test system: Rattus norvegicus; experiment: Anticonvulsant activity in Wistar albino rat assessed as protection against subcutaneous pentylenetetrazole-induced mortality at 25 mg/kg, po administered 1 hr prior to pentylenetetrazole challenge measured for 300 secs relative to control; format: functional; method in brief: as §2
[16] = test system: Rattus norvegicus; experiment: Anticonvulsant activity in Wistar albino rat assessed as protection against maximum electric shock-induced hind limb tonic extension at 100 mg/kg, po administered 1 hr followed by maximum electric shock induction relative to control; format: functional, Hindlimb; method in brief: as §1
[17] = test system: Rattus norvegicus; experiment: Anticonvulsant activity in Wistar albino rat assessed as protection against maximum electric shock-induced hind limb tonic extension at 25 mg/kg, po administered 1 hr followed by maximum electric shock induction relative to control; format: functional, Hindlimb; method in brief: as §1
[18] = test system: Rattus norvegicus; experiment: Anticonvulsant activity in Wistar albino rat assessed as protection against subcutaneous pentylenetetrazole-induced mortality at 100 mg/kg, po administered 1 hr prior to pentylenetetrazole challenge measured for 300 secs relative to control; format: functional; method in brief: as §2
[19] = test system: Rattus norvegicus; experiment: Anticonvulsant activity in Wistar albino rat assessed as protection against maximum electric shock-induced hind limb tonic extension at 30 mg/kg, po administered 1 hr followed by maximum electric shock induction relative to control; format: functional, Hindlimb; method in brief: as §1
[20] = test system: Rattus norvegicus; experiment: Anticonvulsant activity in Wistar albino rat assessed as time of onset of subcutaneous pentylenetetrazole-induced clonic convulsion at 5 mg/kg, ip administered 1 hr prior to pentylenetetrazole challenge measured for 300 secs (reference value: 83 +/- 4 secs); format: functional; method in brief: as §2

| SMILES | Activity [1] [%] | Time [3] [s] | Activity [4] [%] | IC50 [5] [µg/mL] | also measured |
| --- | --- | --- | --- | --- | --- |
| COC(=O)C1=C(C)NC(C)=C(C(=O)OC)C1c1ccc2c(c1)OCO2 | 27 | 200 | 0 | 604 (≈ 1750 µM) | Activity [2]: 21% |
| O=C1O[C@H]([C@@H](O)CO)C(O)=C1O [ASCORBIC ACID] | – | – | – | 32 (≈ 182 µM) | – |
| COC(=O)C1=C(C)NC(C)=C(C(=O)OC(C)C)C1c1cccc2nonc12 (stereo not given) | – | – | – | – | Activity [6]: Active |
| CCOC(=O)C1=C(C)N(c2ccccc2)C(C)=C(C(=O)OC)C1c1ccc2c(c1)OCO2 (stereo not given) | 41.2 | 221 | 0 | 740 (≈ 1700 µM) | – |
| COC(=O)C1=C(C)N(c2ccc([N+](=O)[O-])cc2)C(C)=C(C(=O)OC)C1c1ccc2c(c1)OCO2 | 7.9 | 93 | 0 | 1289 (≈ 2760 µM) | – |
| CCOC(=O)C1=C(C)N(c2ccc([N+](=O)[O-])cc2)C(C)=C(C(=O)OCC)C1c1ccc2c(c1)OCO2 | 46 | 237 | 66.6 | 597 (≈ 1210 µM) | – |
| CCOC(=O)C1=C(C)N(c2cccc([N+](=O)[O-])c2)C(C)=C(C(=O)OCC)C1c1ccc2c(c1)OCO2 | 49.2 | 250 | 33.3 | 363 (≈ 734 µM) | – |
| COC(=O)C1=C(C)NC(C)=C(C(=O)OC)C1c1ccccc1[N+](=O)[O-] [NIFEDIPINE] | – | – | – | – | Activity [7]: 66.6%; Time [8]: 215 s; Activity [9]: 33.3% |
| CCOC(=O)C1=C(C)N(c2cccc([N+](=O)[O-])c2)C(C)=C(C(=O)OC)C1c1ccc2c(c1)OCO2 (stereo not given) | 28.5 | 136 | 0 | 386 (≈ 803 µM) | – |
| CCOC(=O)C1=C(C)NC(C)=C(C(=O)OC)C1c1ccc2c(c1)OCO2 (stereo not given) | 28.5 | 233 | 33.3 | 467 (≈ 1300 µM) | – |
| CCOC(=O)C1=C(C)NC(C)=C(C(=O)OCC)C1c1ccc2c(c1)OCO2 | 59 | >300 | 100 | 375 (≈ 1000 µM) | Activity [10]: Dose-dependent effect; Activity [11]: Dose-dependent effect; inhibition [12]: Dose-dependent effect; Activity [2]: 8%; Time [13]: >300 s; Time [14]: 194 s; Activity [15]: 100%; Activity [16]: 72%; Activity [17]: 41.6%; Activity [18]: 0% |
| O=C1NC(=O)C(c2ccccc2)(c2ccccc2)N1 [PHENYTOIN] | – | – | – | – | Activity [19]: 69.8% |
| CN1C(=O)CN=C(c2ccccc2)c2cc(Cl)ccc21 [DIAZEPAM] | – | – | – | – | Time [20]: 262 s |
| CCOC(=O)C1=C(C)N(c2ccccc2)C(C)=C(C(=O)OCC)C1c1ccc2c(c1)OCO2 | 46 | 275 | 66.6 | 443 (≈ 986 µM) | – |
| COC(=O)C1=C(C)N(c2ccccc2[N+](=O)[O-])C(C)=C(C(=O)OC)C1c1ccc2c(c1)OCO2 | 33.3 | 174 | 0 | 2354 (≈ 5050 µM) | – |
| CCOC(=O)C1=C(C)N(c2ccccc2[N+](=O)[O-])C(C)=C(C(=O)OCC)C1c1ccc2c(c1)OCO2 | 60.3 | 293 | 66.6 | 874 (≈ 1770 µM) | – |
| CCOC(=O)C1=C(C)N(c2ccc([N+](=O)[O-])cc2)C(C)=C(C(=O)OC)C1c1ccc2c(c1)OCO2 (stereo not given) | 31.7 | 225 | 33.3 | 854 (≈ 1780 µM) | Activity [2]: 4% |
| COC(=O)C1=C(C)N(c2ccccc2)C(C)=C(C(=O)OC)C1c1ccc2c(c1)OCO2 | 41.2 | 200 | 0 | 542 (≈ 1290 µM) | Activity [2]: 0% |
| CCOC(=O)C1=C(C)N(c2ccccc2[N+](=O)[O-])C(C)=C(C(=O)OC)C1c1ccc2c(c1)OCO2 (stereo not given) | 44.5 | 251 | 33.3 | 933 (≈ 1940 µM) | – |
| COC(=O)C1=C(C)N(c2cccc([N+](=O)[O-])c2)C(C)=C(C(=O)OC)C1c1ccc2c(c1)OCO2 | 11.1 | 138 | 0 | 521 (≈ 1120 µM) | – |
